Measured values taken from ChEMBL document CHEMBL4400550, “Designing Dual Inhibitors of Anaplastic Lymphoma Kinase (ALK) and Bromodomain-4 (BRD4) by Tuning Kinase Selectivity” (J Med Chem, 2019).
pIC50, pKd: −log10 of the molar value. ≈ marks a conversion by molar mass, not a printed value. Calls of active or inactive are those of the source. The calls are words filed in the database; no cut-off is given here.

Legend:
[1] = target: T1, ALK tyrosine kinase receptor (Homo sapiens, UniProt Q9UM73, F1174L); experiment: Displacement of kinase tracer 236 from human N-terminal GST-tagged ALK F1174L mutant (1058 to 1620 residues) after 60 mins by LanthaScreen Eu--kinase binding assay
In short: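 LanthaScreen Eu binding assay. Mix 5 nM ALK F1174L, 30 nM Kinase Tracer 236 and 2 nM Eu-anti-GST antibody in 50 mM HEPES pH 7.5, 10 mM MgCl2, 1 mM EGTA, 0.01% Brij-35, 1 mM DTT. Compound runs 0.5 nM–100 μM in 1% DMSO. Incubate 60 min at room temperature. Read the 665 nm acceptor/donor emission ratio; fit log(inhibitor) vs ratio with a variable-slope equation.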

[2] = target: T2, Bromodomain-containing protein 4 (Homo sapiens, UniProt O60885)
[3] = target: T3, Serine/threonine-protein kinase PLK1 (Homo sapiens, UniProt P53350); experiment: Inhibition of PLK1 (unknown origin) using Ser/Thr 16 as substrate after 60 mins by Z-LYTE activity assay
[4] = target: T2, Bromodomain-containing protein 4; experiment: Binding affinity to BRD4 (unknown origin) by isothermal calorimetry
[5] = target: T3, Serine/threonine-protein kinase PLK1; experiment: Inhibition of PLK1 (unknown origin) at 10 nM using Ser/Thr 16 as substrate after 60 mins by Z-LYTE activity assay
In short: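 PLK-1 Z'-LYTE activity assay run externally through the SelectScreen kinase profiling service. Percentage inhibition is measured at 10 nM compound.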

[6] = target: T4, ALK tyrosine kinase receptor (Homo sapiens, UniProt Q9UM73); experiment: Inhibition of full-length C-terminal NanoLuc-tagged ALK (unknown origin) expressed in human HEK293 cells after 2 hrs by NanoBRET target engagement assay; assay type: cell-based
Target sequence in this assay (Q9UM73 whole entry): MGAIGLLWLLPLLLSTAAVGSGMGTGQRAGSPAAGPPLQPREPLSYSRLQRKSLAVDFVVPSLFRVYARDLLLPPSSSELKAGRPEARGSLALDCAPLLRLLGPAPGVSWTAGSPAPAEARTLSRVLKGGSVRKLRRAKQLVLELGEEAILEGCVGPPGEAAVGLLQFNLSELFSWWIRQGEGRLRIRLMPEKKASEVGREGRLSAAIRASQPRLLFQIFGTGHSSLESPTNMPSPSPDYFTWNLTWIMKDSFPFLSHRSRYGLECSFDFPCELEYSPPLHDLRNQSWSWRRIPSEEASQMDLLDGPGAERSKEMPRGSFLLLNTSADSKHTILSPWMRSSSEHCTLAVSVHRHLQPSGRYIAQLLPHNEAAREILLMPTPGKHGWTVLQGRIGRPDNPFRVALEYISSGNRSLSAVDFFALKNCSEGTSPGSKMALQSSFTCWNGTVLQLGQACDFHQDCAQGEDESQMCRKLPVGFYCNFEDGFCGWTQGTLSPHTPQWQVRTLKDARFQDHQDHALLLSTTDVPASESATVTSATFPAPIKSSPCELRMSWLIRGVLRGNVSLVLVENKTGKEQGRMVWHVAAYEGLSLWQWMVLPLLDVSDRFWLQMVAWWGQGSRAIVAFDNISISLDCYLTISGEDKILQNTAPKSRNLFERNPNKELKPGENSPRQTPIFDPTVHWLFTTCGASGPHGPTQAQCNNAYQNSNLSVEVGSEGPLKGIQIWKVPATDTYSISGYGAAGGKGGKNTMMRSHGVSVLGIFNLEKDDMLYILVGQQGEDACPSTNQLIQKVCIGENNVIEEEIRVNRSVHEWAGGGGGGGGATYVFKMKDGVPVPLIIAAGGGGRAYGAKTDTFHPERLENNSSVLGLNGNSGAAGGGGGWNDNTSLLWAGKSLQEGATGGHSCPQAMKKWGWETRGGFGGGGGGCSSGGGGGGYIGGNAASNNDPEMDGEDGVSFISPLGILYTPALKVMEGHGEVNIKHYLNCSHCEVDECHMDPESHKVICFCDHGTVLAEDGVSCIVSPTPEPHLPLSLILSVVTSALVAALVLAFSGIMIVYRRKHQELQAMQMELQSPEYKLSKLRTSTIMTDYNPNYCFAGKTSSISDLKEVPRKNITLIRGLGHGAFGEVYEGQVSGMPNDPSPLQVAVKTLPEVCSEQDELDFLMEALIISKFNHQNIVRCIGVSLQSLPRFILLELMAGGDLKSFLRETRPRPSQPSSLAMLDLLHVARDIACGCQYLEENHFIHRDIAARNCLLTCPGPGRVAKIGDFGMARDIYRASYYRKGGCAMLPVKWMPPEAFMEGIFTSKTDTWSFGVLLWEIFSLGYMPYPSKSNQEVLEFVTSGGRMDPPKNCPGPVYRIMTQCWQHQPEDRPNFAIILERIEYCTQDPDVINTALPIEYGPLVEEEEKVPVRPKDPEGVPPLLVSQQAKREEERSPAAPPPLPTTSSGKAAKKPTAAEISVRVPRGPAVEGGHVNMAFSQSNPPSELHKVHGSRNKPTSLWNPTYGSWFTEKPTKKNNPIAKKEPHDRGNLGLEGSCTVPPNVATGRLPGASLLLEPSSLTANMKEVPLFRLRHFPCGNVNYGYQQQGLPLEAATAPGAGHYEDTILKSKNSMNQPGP

[7] = target: T2, Bromodomain-containing protein 4; experiment: Inhibition of full-length C-terminal NanoLuc-tagged BRD4 BD1 (unknown origin) expressed in human HEK293 cells after 2 hrs by NanoBRET target engagement assay; assay type: cell-based
[8] = target: T5, Serine/threonine-protein kinase PLK3 (Homo sapiens, UniProt Q9H4B4); experiment: Binding affinity to human PLK3 (42 to 334 residues) expressed in mammalian expression system by kinome scan-based assay
Target sequence in this assay (Q9H4B4 whole entry, the tested form may be a part): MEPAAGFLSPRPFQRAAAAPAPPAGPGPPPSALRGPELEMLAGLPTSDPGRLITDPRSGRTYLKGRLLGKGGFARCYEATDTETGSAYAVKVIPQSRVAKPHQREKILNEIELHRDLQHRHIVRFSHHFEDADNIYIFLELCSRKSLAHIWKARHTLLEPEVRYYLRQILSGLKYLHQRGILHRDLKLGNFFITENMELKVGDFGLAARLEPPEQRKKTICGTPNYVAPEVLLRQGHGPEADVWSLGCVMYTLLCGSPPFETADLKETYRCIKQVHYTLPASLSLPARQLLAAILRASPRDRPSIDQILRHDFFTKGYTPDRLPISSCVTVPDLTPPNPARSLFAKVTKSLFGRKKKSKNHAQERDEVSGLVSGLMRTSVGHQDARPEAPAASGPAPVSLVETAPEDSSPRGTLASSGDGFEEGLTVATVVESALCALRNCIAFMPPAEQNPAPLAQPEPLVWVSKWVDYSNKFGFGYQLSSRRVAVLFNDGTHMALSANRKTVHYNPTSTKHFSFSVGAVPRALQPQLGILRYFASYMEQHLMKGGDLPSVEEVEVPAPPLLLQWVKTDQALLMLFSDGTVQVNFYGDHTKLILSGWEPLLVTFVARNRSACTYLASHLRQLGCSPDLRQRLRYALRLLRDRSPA

[9] = target: T4, ALK tyrosine kinase receptor; experiment: Binding affinity to wild type human ALK (1088 to 1409 residues) expressed in mammalian expression system assessed as unbound protein level at 1 uM by kinome scan-based assay
In short: (§1)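 Single-point KINOMEscan (scanEDGE) competition binding at 1 μM compound. Read-out is %Ctrl, with DMSO set as 100%Ctrl; lower values mean stronger binding.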
Target sequence in this assay (Q9UM73 19-1620 limits assumed): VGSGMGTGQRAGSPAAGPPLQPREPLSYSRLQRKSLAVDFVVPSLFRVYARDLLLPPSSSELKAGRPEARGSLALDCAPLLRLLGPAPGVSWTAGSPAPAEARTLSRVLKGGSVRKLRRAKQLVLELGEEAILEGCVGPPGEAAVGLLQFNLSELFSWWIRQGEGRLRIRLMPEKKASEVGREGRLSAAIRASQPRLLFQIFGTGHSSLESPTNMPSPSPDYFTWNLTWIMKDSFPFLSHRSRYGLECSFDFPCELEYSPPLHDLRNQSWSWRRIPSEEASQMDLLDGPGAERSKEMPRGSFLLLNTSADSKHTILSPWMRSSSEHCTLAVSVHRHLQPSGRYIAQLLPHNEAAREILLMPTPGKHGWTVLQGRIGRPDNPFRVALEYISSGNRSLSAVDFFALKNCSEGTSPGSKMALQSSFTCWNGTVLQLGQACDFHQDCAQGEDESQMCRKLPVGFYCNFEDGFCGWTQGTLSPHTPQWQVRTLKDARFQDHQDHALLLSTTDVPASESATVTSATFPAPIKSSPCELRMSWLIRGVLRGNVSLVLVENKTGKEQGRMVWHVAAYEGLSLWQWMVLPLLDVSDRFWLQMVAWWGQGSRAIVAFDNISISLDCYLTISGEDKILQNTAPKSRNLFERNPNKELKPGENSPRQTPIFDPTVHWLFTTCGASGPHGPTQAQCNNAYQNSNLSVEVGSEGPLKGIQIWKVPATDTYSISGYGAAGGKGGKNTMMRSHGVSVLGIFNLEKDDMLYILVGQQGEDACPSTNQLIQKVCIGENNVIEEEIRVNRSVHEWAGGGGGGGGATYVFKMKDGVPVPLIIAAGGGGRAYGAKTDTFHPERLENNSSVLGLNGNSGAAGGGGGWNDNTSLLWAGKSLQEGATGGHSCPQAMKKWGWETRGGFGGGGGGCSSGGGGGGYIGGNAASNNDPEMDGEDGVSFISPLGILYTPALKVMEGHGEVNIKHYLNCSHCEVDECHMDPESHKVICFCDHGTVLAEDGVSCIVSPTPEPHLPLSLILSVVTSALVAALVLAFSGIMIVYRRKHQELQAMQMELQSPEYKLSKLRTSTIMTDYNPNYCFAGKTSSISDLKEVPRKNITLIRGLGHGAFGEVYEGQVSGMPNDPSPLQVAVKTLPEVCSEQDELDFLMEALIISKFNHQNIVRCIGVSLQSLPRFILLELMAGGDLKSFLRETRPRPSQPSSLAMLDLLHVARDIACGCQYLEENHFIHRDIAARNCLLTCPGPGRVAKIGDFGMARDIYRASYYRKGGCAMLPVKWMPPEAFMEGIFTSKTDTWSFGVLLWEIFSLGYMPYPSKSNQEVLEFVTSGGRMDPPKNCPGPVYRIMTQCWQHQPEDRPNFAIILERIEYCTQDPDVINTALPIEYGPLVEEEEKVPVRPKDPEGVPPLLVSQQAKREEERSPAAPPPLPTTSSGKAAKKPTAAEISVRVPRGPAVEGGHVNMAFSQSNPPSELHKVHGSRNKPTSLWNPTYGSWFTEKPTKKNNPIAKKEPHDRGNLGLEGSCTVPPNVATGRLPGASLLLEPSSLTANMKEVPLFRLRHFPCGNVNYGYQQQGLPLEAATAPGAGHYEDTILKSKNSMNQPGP

Insulin receptor [10] = target: T6, Insulin receptor (Homo sapiens, UniProt P06213); experiment: Binding affinity to human INSR (997 to 1318 residues) expressed in mammalian expression system assessed as unbound protein level at 1 uM by kinome scan-based assay; in short: as §1
[11] = target: T3, Serine/threonine-protein kinase PLK1; experiment: Binding affinity to human PLK1 (33 to 325 residues) expressed in mammalian expression system assessed as unbound protein level at 1 uM by kinome scan-based assay; in short: as §1
[12] = target: T1, ALK tyrosine kinase receptor; experiment: Inhibition of ALK F1174L mutant auto-phosphorylation in human Kelly cells after 3 hrs by MSD assay; assay type: cell-based
[13] = target: T1, ALK tyrosine kinase receptor; experiment: Binding affinity to human ALK F1174L mutant (1088 to 1409 residues) expressed in mammalian expression system by kinome scan-based assay
[14] = Solubility of the compound in phosphate buffer at pH 7.4 b HPLC analysis; assay type: physicochemical
In short: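 Solubility measured by in-house HPLC method from phosphate buffer at pH 7.4.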

Homo sapiens [15] = species on record: Homo sapiens; experiment: Selectivity ratio of IC50 for PLK1 (unknown origin) to IC50 for human N-terminal GST-tagged ALK F1174L mutant (1058 to 1620 residues)
Homo sapiens [16] = species on record: Homo sapiens; experiment: Selectivity ratio of IC50 for PLK1 in human HeLa cells to IC50 for human N-terminal GST-tagged ALK F1174L mutant (1058 to 1620 residues); assay type: cell-based
Insulin receptor [17] = target: T6, Insulin receptor; experiment: Binding affinity to human INSR (997 to 1318 residues) expressed in mammalian expression system by kinome scan-based assay
[18] = target: T4, ALK tyrosine kinase receptor; experiment: Binding affinity to wild type human ALK (1088 to 1409 residues) expressed in mammalian expression system by kinome scan-based assay
Target sequence in this assay (Q9UM73 whole entry): as the sequence (Q9UM73 whole entry) above

[19] = target: T3, Serine/threonine-protein kinase PLK1; experiment: Binding affinity to human PLK1 (33 to 325 residues) expressed in mammalian expression system by kinome scan-based assay
HeLa = experiment: Induction of cell cycle arrest in human HeLa cells at 4 to 10 uM after 24 hrs by propidium iodide-staining based flow cytometry; assay type: functional
[20] = Permeability of the compound at pH 7.4 by PAMPA; assay type: ADME; details: read-out: permeability
[21] = target: T5, Serine/threonine-protein kinase PLK3; experiment: Binding affinity to human PLK3 (42 to 334 residues) expressed in mammalian expression system assessed as unbound protein level at 1 uM by kinome scan-based assay; in short: as §1
Target sequence in this assay (Q9H4B4 whole entry, looked up, the tested form may be a part): as the sequence (Q9H4B4 whole entry, the tested form may be a part) above

[22] = Partition coefficient, log P of the compound; assay type: physicochemical; details: octanol/water
[23] = Lipophilicity, log D of the compound at pH 7.4; assay type: physicochemical; details: buffer

T3 sequence (P53350 whole entry): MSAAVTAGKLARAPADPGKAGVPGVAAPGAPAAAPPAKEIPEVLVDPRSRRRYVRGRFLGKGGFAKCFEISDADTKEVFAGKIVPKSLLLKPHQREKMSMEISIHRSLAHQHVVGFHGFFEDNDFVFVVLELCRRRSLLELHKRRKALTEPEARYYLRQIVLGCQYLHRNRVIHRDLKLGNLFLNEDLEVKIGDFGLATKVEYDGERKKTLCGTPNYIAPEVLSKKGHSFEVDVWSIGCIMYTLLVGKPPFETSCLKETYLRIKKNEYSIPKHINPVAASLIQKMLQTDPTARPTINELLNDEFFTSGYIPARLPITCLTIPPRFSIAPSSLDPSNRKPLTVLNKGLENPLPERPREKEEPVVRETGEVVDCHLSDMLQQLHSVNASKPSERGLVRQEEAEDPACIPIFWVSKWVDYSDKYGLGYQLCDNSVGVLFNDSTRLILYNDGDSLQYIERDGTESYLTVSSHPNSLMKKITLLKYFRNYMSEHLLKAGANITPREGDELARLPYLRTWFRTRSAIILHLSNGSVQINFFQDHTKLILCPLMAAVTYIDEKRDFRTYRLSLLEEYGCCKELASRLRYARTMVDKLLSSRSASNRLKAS
T1 sequence (Q9UM73 19-1620 F1174L limits assumed): as the sequence (Q9UM73 19-1620 limits assumed) above, with F1156L counted along it

Structure (SMILES) | pIC50 [1] | deltaTm [2] [K] | pIC50 [3] | pKd [4] | also measured
CC[C@@H]1C(=O)N(C)c2cnc(Nc3ccc(C(=O)NC4CCN(C)CC4)cc3OCC(C)C)nc2N1C1CCCC1 | 5.77 | 7.2 | – | 7.14 | inhibition [5]: 43%
CCOc1cc(C2CCN(C)CC2)ccc1Nc1ncc2c(n1)N(Cc1ccc(Br)cc1)[C@H](CC)C(=O)N2C | 6.17 | 5.8 | – | – | –
CCOc1cc(C(=O)NC2CCN(C)CC2)ccc1Nc1ncc2c(n1)N(C1CCCC1)CC(=O)N2C | 6.28 | 0.2 | – | – | inhibition [5]: 32%
CCOc1cc(C(=O)NC2CCN(C)CC2)ccc1Nc1ncc2c(n1)N(C1CCCC1)[C@H](CC)C(=O)N2C | 6.42 | 6 | 7.92 | 7.09 | –
CCOc1cc(C2CCN(C)CC2)ccc1Nc1ncc2c(n1)N(Cc1ccccc1)[C@H](CC)C(=O)N2C | 7.07 | 4.7 | 6.54 | 7.27 | pIC50 [6]: 5.79; pIC50 [7]: 6.27
CCOc1cc(C(=O)NC2CCN(C)CC2)ccc1Nc1ncc2c(n1)N(Cc1cccc(Br)c1)[C@H](CC)C(=O)N2C | 6.31 | 6.7 | 6.96 | 7.14 | –
CCOc1cc(C(=O)NC2CCN(C)CC2)ccc1Nc1ncc2c(n1)N(C1CCCC1)[C@@H](CC)C(=O)N2C | 5.47 | -0.2 | – | – | inhibition [5]: 19%
CCOc1cc(C2CCN(C)CC2)ccc1Nc1ncc2c(n1)N(Cc1cccc(OC)c1)[C@H](CC)C(=O)N2C | 6.46 | 5.1 | – | – | –
CCOc1cc(C2CCN(C)CC2)ccc1Nc1ncc2c(n1)N(Cc1ccccc1Br)[C@H](CC)C(=O)N2C | 6.82 | 2.9 | – | – | –
CCOc1cc(C2CCN(C)CC2)ccc1Nc1ncc2c(n1)N(Cc1cccc(Br)c1)[C@H](CC)C(=O)N2C | 6.54 | 5 | 6.27 | 6.92 | –
CCOc1cc(C2CCN(C)CC2)ccc1Nc1ncc2c(n1)N(Cc1scnc1C)[C@H](CC)C(=O)N2C | 6.43 | 4.6 | – | – | –

Further lines, with some results ahead:

pIC50 [1] | deltaTm [2] [K] | pIC50 [3] | pKd [4] | Structure (SMILES) | also measured
6.66 | 8.3 | – | – | CCOc1cc(C2CCN(C)CC2)ccc1Nc1ncc2c(n1)N(Cc1ccc(C)s1)[C@H](CC)C(=O)N2C | –
6.36 | 4.1 | 7.08 | 7.16 | CCOc1cc(C(=O)NC2CCN(C)CC2)ccc1Nc1ncc2c(n1)N(Cc1ccccc1)[C@H](CC)C(=O)N2C | –
7.20 | 5.4 | 7.17 | 7.20 | CCOc1cc(C2CCN(C)CC2)ccc1Nc1ncc2c(n1)N(Cc1sccc1C)[C@H](CC)C(=O)N2C | pIC50 [6]: 5.99; pIC50 [7]: 6.51
6.54 | 5.4 | 8.00 | 7.10 | CC[C@@H]1C(=O)N(C)c2cnc(Nc3ccc(C4CCN(C)CC4)cc3OC)nc2N1C1CCCC1 | –
7.77 | 7.1 | 6.90 | 7.36 | CCOc1cc(C2CCN(C)CC2)ccc1Nc1ncc2c(n1)N(Cc1cc(C)cs1)[C@H](CC)C(=O)N2C | pKd [8]: 6.80; Activity [9]: 7.1%; Activity (Insulin receptor [10]): 25%; Activity [11]: 1%; pIC50 [12]: 5.82; pKd [13]: 7.64; solubility [14]: 90 µM (≈ 48.1 µg/mL); Ratio IC50 (Homo sapiens [15]): 7; Ratio (Homo sapiens [16]): > 10; pKd (Insulin receptor [17]): 6.72; pKd [18]: 7.05; pKd [19]: 7.96; Activity (HeLa): Active; Papp [20]: 49 ×10⁻⁶ cm/s; pIC50 [6]: 6.33; Activity [21]: 25%; pIC50 [7]: 6.59; logP [22]: 6.1; logD [23]: 4.2
6.68 | 6.2 | 6.27 | 6.89 | CCOc1cc(C2CCN(C)CC2)ccc1Nc1ncc2c(n1)N(Cc1cccc(Cl)c1)[C@H](CC)C(=O)N2C | –
6.43 | 4.8 | 5.74 | 7.11 | CCOc1cc(C2CCN(C)CC2)ccc1Nc1ncc2c(n1)N(Cc1cccc(C#N)c1)[C@H](CC)C(=O)N2C | –
